From ChEMBL document CHEMBL4190195, “Bioactive Glycosides from the Twigs of Litsea cubeba” (J Nat Prod, 2017)
Values belong to the compound of their own block, whether it stands above or below them. The source made the active and inactive calls. No cut-off for these calls is given here.

Legend:
HepG2 = assay: Cytoprotection against 8 mM acetaminophen-induced human HepG2 cells assessed as cell viability at 10 uM after 24 hrs by MTT assay (reference value: 0 +/- 2%); assay type: functional; settings: in the assay text read “after 48 hrs” for “after 24 hrs”
Outline: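 HepG2 cells seeded at 1.5 × 10^4 cells/well in DMEM and grown 24 h at 37 °C, 5% CO2. Compound (10 μM) then added together with 8 mM acetaminophen; bicyclol 10 μM plus 8 mM acetaminophen served as reference. Cultured 48 h, then 0.5 mg/mL MTT for 4 h, formazan OD read at 570 nm. Mean ± SD of four independent experiments; Student's t-test.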

Bel-7402 = assay: Cytotoxicity against human Bel7402 cells assessed as growth inhibition at 10 uM after 72 hrs by coulter counting method; assay type: functional, cell-based
Histone deacetylase 1 = Histone deacetylase 1 (Homo sapiens, UniProt Q13547); assay: Inhibition of HDAC1 (unknown origin) using H3(1 to 21)K9 after 60 mins by fluorescence assay
Chain of Histone deacetylase 1 (Q13547 whole entry): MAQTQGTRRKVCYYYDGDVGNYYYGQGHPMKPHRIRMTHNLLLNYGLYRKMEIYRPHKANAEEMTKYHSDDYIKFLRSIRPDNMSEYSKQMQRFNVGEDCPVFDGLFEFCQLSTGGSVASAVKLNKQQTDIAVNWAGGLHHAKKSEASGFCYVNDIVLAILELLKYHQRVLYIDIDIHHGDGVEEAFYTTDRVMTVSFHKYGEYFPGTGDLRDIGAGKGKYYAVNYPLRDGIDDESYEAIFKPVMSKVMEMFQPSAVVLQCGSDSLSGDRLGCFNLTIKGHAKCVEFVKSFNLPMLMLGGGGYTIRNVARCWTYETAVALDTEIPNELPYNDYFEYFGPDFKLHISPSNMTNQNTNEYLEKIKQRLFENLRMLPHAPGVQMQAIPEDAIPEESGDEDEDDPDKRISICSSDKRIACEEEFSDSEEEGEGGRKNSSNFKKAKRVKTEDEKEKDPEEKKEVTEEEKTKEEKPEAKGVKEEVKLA

HCT-8 = assay: Cytotoxicity against human HCT8 cells assessed as growth inhibition at 10 uM after 72 hrs by coulter counting method; assay type: functional, cell-based
A549 = assay: Cytotoxicity against human A549 cells assessed as growth inhibition at 10 uM after 72 hrs by coulter counting method; assay type: functional, cell-based
A2780 = assay: Cytotoxicity against human A2780 cells assessed as growth inhibition at 10 uM after 72 hrs by coulter counting method; assay type: functional, cell-based
BGC-823 = assay: Cytotoxicity against human BGC823 cells assessed as growth inhibition at 10 uM after 72 hrs by coulter counting method; assay type: functional, cell-based
Peritoneal macrophage = assay: Inhibition of LPS-induced TNFalpha secretion in C57BL6J mouse peritoneal macrophages at 10 uM after 24 hrs; assay type: functional, cell-based

Structure (SMILES): COc1cc([C@H]2Oc3c(OC)cc(/C=C/CO[C@@H]4O[C@H](CO)[C@@H](O)[C@H](O)[C@H]4O)cc3[C@@H]2CO)ccc1O[C@@H]1O[C@H](CO)[C@@H](O)[C@H](O)[C@H]1O
Activity (HepG2): 46%

Structure (SMILES): COc1cc([C@H]2Oc3c(OC)cc(/C=C/CO[C@@H]4O[C@H](CO)[C@@H](O)[C@H](O)[C@H]4O)cc3[C@@H]2CO)cc(OC)c1O[C@@H]1O[C@H](CO)[C@@H](O)[C@H](O)[C@H]1O
Activity (HepG2): 30.5%

Structure (SMILES): COc1cc([C@@H](O)[C@H](CO)Oc2c(OC)cc(CCC(C)O)cc2OC)cc(OC)c1O[C@@H]1O[C@H](CO)[C@@H](O)[C@H](O)[C@H]1O (some centres not stated)
Activity (HepG2): 38.9%

IC50 (Histone deacetylase 1): 4.6 µM
Structure (SMILES): O=C(O)/C=C\c1cc2ccoc2cc1O[C@@H]1O[C@H](CO)[C@@H](O)[C@H](O)[C@H]1O
growth inhibition (GI) (Bel-7402): inactive
growth inhibition (GI) (HCT-8): inactive
growth inhibition (GI) (A549): inactive
growth inhibition (GI) (A2780): inactive
growth inhibition (GI) (BGC-823): inactive
inhibition (Peritoneal macrophage): inactive

IC50 (Histone deacetylase 1): 3.6 µM
Structure (SMILES): COc1cc([C@H]2Oc3c(OC)cc(CCCO)cc3[C@@H]2CO)ccc1O[C@@H]1O[C@H](CO)[C@@H](O)[C@H](O)[C@H]1O
growth inhibition (GI) (Bel-7402): inactive
growth inhibition (GI) (HCT-8): inactive
growth inhibition (GI) (A549): inactive
growth inhibition (GI) (A2780): inactive
Activity (HepG2): 38.4%
growth inhibition (GI) (BGC-823): inactive
inhibition (Peritoneal macrophage): inactive

Structure (SMILES): COC(=O)c1cc(OC)c2c(c1-c1c(CO)cc(OC)c3c1OCO3)OCO2 [BICYCLOL]
Activity (HepG2): 34.8%

Structure (SMILES): COc1cc([C@H]2Oc3c(OC)cc(CCCO)cc3[C@@H]2CO[C@@H]2O[C@H](CO[C@@H]3O[C@@H](C)[C@H](O)[C@@H](O)[C@H]3O)[C@@H](O)[C@H](O)[C@H]2O)ccc1O
Activity (HepG2): 37.4%

Structure (SMILES): CCC(=O)c1cc(OC)c(O[C@@H]2O[C@H](CO[C@@H]3O[C@@H](C)[C@H](O)[C@@H](O)[C@H]3O)[C@@H](O)[C@H](O)[C@H]2O)c(OC)c1
Activity (HepG2): 37.6%

Structure (SMILES): COc1cc([C@H]2Oc3c(OC)cc(CCCO)cc3[C@@H]2CO)cc(OC)c1O[C@@H]1O[C@H](CO)[C@@H](O)[C@H](O)[C@H]1O
Activity (HepG2): 31.2%
